Numbering of substitutions follows the chain as printed.
How the values were obtained:
Conditions in all cases: stereoisomer not certain
OR4S2 (Homo sapiens) = biological target: T1, OR4S2 (Homo sapiens) (UniProt Q8NH73)
T1 sequence (whole entry): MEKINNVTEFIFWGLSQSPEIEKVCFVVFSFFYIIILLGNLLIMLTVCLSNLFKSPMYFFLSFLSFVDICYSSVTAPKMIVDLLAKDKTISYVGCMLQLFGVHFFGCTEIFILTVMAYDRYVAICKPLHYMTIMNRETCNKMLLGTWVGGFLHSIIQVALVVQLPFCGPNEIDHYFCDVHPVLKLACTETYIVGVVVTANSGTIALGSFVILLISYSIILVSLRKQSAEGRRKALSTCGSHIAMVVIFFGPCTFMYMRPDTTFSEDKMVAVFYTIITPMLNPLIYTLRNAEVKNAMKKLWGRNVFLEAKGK
Summary of the method: (§1)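 Values were gathered from published papers (main text and supplementary material), with extra details requested from the original authors when needed, and checked for typos and inconsistencies. Each receptor–molecule pair is called responsive (active) if the original authors judged the measured signal statistically different from baseline, and non-responsive (inactive) otherwise. Assay methods varied by source, often transient mammalian cell-line luciferase assays. Recorded details include cell line, G-protein, co-transfected protein and tags.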

OR4X1 (Homo sapiens) = biological target: T2, OR4X1 (Homo sapiens) (UniProt Q8NH49)
T2 sequence (whole entry): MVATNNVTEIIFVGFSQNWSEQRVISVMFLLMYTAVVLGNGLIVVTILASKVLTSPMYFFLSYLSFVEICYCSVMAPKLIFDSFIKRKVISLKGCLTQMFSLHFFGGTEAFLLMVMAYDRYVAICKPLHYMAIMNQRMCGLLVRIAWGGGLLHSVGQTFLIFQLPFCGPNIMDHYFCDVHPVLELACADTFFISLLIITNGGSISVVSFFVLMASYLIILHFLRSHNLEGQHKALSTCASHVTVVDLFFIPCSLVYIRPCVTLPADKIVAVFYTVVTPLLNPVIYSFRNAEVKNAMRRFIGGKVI
Summary of the method: as §1

OR4X2 (Homo sapiens) = biological target: T3, OR4X2 (Homo sapiens) (UniProt Q8NGF9)
T3 sequence (whole entry): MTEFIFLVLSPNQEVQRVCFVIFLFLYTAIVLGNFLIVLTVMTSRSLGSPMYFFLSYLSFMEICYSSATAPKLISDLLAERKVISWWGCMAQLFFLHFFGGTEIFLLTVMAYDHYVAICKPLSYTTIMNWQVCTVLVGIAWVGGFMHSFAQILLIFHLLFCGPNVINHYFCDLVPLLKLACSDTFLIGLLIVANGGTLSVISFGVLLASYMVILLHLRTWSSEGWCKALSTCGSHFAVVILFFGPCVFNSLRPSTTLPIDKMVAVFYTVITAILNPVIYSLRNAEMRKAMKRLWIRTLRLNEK
Summary of the method: as §1

OR51A2 (Homo sapiens) = biological target: T4, OR51A2 (Homo sapiens) (UniProt Q8NGJ7)
T4 sequence (whole entry): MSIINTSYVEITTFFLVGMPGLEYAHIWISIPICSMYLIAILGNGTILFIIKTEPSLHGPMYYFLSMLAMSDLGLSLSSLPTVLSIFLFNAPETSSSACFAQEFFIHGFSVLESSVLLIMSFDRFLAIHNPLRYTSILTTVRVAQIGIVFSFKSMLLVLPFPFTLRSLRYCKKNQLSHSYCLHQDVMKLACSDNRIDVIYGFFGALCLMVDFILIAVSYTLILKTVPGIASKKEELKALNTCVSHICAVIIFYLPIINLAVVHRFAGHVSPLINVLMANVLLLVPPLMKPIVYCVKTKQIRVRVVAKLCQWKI
Summary of the method: as §1

OR51A4 (Homo sapiens) = biological target: T5, OR51A4 (Homo sapiens) (UniProt Q8NGJ6)
T5 sequence (whole entry): T4 sequence (whole entry) with G59E, T94I, S97N, S167N, P227L, E235Q, G267R, M288T, K289N, W311R
Summary of the method: as §1

OR51A7 (Homo sapiens) = biological target: T6, OR51A7 (Homo sapiens) (UniProt Q8NH64)
T6 sequence (whole entry): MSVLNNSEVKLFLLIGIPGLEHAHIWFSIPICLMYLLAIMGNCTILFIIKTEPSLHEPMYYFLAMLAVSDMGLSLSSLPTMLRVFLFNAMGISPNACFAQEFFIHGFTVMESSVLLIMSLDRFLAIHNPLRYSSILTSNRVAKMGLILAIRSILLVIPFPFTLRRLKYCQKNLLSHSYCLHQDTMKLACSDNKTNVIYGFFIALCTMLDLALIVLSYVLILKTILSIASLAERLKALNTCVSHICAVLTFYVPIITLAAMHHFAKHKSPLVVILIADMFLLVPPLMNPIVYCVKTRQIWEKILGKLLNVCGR
Summary of the method: as §1

OR51B2 (Homo sapiens) = biological target: T7, OR51B2 (Homo sapiens) (UniProt Q9Y5P1)
T7 sequence (whole entry): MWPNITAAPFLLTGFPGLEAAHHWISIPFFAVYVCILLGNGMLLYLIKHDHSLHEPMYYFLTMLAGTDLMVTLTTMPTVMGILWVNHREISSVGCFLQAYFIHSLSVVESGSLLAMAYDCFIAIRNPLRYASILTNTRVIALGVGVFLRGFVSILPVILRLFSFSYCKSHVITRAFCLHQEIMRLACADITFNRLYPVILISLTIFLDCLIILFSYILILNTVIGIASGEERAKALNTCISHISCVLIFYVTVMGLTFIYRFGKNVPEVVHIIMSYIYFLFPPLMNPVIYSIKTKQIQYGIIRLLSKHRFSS
Summary of the method: as §1

OR51B4 (Homo sapiens) = biological target: T8, OR51B4 (Homo sapiens) (UniProt Q9Y5P0)
T8 sequence (whole entry): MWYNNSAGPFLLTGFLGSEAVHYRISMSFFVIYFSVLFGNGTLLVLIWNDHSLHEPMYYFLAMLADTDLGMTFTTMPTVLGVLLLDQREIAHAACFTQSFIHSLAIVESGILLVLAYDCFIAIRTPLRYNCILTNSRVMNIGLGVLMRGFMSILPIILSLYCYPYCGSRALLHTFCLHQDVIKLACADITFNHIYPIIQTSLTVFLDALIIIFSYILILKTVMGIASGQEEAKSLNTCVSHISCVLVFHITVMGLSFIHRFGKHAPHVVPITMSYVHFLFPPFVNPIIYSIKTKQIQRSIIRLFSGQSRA
Summary of the method: as §1

OR51B5 (Homo sapiens) = biological target: T9, OR51B5 (Homo sapiens) (UniProt Q9H339)
T9 sequence (whole entry): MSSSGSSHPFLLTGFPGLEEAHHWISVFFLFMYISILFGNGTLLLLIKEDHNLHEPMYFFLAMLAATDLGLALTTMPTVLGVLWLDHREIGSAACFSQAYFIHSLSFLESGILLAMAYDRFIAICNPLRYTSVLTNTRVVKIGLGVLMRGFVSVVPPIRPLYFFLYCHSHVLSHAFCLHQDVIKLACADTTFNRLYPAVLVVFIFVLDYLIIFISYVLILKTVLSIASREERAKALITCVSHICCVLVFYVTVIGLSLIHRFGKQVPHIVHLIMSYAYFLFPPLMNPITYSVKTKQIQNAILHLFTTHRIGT
Summary of the method: as §1

OR51B6 (Homo sapiens) = biological target: T10, OR51B6 (Homo sapiens) (UniProt Q9H340)
T10 sequence (whole entry): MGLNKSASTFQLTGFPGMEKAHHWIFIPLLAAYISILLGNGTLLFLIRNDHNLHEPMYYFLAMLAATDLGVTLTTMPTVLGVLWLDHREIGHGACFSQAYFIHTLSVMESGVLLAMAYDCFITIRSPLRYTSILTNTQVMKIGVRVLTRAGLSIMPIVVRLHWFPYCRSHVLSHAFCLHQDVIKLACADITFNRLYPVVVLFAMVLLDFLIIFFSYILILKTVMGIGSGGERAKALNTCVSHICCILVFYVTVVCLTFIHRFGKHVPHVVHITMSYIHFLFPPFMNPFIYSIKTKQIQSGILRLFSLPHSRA
Summary of the method: as §1

OR51D1 (Homo sapiens) = biological target: T11, OR51D1 (Homo sapiens) (UniProt Q8NGF3)
T11 sequence (whole entry): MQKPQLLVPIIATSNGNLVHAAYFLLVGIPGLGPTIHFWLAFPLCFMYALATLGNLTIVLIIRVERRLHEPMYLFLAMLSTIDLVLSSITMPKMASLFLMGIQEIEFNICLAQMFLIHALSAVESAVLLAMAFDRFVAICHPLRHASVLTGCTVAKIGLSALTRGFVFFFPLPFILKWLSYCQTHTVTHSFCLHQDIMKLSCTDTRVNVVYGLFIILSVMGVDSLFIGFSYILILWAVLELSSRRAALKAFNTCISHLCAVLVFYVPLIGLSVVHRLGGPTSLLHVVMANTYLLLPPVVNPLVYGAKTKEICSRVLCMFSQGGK
Summary of the method: as §1

OR51E1 (Homo sapiens) = biological target: T12, OR51E1 (Homo sapiens) (UniProt Q8TCB6)
T12 sequence (whole entry): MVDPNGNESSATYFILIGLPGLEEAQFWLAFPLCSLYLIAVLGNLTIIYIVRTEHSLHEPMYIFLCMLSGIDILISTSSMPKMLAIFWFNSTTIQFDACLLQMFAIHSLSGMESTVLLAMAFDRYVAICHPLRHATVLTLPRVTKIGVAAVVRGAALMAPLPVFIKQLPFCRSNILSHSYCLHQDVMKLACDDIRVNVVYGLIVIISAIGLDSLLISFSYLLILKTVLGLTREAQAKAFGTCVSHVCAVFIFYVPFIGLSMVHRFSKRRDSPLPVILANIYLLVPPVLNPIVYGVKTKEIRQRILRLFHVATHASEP
Summary of the method: as §1

OR51E2 (Homo sapiens) = biological target: T13, OR51E2 (Homo sapiens) (UniProt Q9H255)
T13 sequence (whole entry): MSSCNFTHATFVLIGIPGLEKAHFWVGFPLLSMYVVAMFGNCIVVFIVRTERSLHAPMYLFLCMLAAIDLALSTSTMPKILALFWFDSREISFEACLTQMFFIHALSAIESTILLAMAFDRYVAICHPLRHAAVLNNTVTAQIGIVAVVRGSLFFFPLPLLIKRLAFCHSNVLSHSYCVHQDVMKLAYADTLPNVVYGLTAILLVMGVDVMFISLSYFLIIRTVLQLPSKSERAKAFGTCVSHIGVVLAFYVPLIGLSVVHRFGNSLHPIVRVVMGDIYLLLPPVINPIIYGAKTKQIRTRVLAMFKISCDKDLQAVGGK
Summary of the method: as §1

OR51F1 (Homo sapiens) = biological target: T14, OR51F1 (Homo sapiens) (UniProt A6NGY5)
T14 sequence (whole entry): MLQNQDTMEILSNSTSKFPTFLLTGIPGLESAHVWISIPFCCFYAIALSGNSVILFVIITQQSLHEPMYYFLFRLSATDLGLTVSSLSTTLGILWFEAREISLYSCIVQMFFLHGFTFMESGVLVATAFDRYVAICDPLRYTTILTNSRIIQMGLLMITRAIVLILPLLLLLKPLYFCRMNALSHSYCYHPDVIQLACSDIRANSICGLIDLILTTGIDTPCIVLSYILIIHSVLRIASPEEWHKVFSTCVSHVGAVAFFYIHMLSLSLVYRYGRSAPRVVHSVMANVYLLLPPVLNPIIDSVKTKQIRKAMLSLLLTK
Summary of the method: as §1

OR51F2 (Homo sapiens) = biological target: T15, OR51F2 (Homo sapiens) (UniProt Q8NH61)
T15 sequence (whole entry): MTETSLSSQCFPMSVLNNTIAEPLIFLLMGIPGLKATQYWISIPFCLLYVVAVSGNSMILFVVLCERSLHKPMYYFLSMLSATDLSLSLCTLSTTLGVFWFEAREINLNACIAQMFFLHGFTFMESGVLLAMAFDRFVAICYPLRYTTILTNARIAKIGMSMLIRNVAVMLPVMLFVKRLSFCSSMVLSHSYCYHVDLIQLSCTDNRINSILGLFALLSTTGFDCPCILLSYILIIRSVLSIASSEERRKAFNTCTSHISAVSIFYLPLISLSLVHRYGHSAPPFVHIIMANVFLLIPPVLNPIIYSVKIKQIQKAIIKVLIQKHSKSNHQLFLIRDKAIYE
Summary of the method: as §1

OR51G1 (Homo sapiens) = biological target: T16, OR51G1 (Homo sapiens) (UniProt Q8NGK1)
T16 sequence (whole entry): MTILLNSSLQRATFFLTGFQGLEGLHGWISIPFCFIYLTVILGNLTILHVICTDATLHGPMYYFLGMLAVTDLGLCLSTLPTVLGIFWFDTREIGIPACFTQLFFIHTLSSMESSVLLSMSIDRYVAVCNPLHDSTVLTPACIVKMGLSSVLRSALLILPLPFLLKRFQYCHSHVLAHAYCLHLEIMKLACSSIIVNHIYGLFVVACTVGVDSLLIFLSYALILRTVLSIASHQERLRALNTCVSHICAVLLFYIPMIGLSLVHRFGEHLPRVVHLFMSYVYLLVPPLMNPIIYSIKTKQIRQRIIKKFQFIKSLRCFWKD
Summary of the method: as §1

OR51G2 (Homo sapiens) = biological target: T17, OR51G2 (Homo sapiens) (UniProt Q8NGK0)
T17 sequence (whole entry): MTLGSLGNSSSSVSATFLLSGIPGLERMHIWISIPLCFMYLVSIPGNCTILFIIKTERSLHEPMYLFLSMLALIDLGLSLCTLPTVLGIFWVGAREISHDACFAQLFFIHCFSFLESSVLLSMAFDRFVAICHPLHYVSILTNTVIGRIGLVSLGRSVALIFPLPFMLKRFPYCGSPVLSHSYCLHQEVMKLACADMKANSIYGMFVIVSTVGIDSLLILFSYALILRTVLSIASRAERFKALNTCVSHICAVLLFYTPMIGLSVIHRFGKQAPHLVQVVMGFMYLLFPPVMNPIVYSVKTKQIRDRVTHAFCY
Summary of the method: as §1

OR51I1 (Homo sapiens) = biological target: T18, OR51I1 (Homo sapiens) (UniProt Q9H343)
T18 sequence (whole entry): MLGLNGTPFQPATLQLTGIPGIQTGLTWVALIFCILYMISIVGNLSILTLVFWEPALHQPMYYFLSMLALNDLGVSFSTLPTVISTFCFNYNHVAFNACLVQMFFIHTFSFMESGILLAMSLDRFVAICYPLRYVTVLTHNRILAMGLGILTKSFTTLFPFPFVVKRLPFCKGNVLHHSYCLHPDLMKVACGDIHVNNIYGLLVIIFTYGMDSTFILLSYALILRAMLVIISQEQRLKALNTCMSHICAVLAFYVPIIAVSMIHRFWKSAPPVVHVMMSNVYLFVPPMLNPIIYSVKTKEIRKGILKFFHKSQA
Summary of the method: as §1

Measured: odorant receptor agonist call

CCCCCC(S)C(C)CO (stereo unspecified)
inactive: all assays above

CCCCCC(=O)C(C)C(C)=O (stereo unspecified)
inactive: all assays above
